Active and inactive are the calls of the source. No cut-off for these calls is given here.
Experiments:
Rattus norvegicus [1] = assay: In-vivo inhibition of MAO in rat assessed as norepinephrine level in plasma at 20 mg/kg/day, po administered for 1 week measured post last dose by HPLC method (reference value: 200 +/- 13.2 ng/ml); assay type: functional
[2] = Acute toxicity in po dosed rat; assay type: organism-based; details: in vivo
Rattus norvegicus [3] = assay: In-vivo inhibition of MAO in rat assessed as dopamine level in brain at 20 mg/kg/day, po administered for 1 week measured post last dose by HPLC method (reference value: 0.459 +/- 0.07 ng/mg); assay type: functional
Rattus norvegicus [4] = assay: In-vivo inhibition of MAO in rat assessed as 5-hydroxytryptamine level in brain at 20 mg/kg/day, po administered for 1 week measured post last dose by HPLC method (reference value: 0.211 +/- 0.03 ng/mg); assay type: functional
Rattus norvegicus [5] = assay: In-vivo inhibition of MAOB in rat brain at 20 mg/kg/day, po administered for 1 week measured post last dose; assay type: functional, organism-based
Rattus norvegicus [6] = assay: In-vivo inhibition of MAO in rat assessed as dopamine level in plasma at 20 mg/kg/day, po administered for 1 week measured post last dose by HPLC method (reference value: 121.3 +/- 10.1 ng/ml); assay type: functional
Rattus norvegicus [7] = assay: In-vivo inhibition of MAO in rat assessed as 5-hydroxytryptamine level in plasma at 20 mg/kg/day, po administered for 1 week measured post last dose by HPLC method (reference value: 67.4 +/- 5.9 ng/ml); assay type: functional
Rattus norvegicus [8] = assay: In-vivo inhibition of MAOB in rat plasma at 20 mg/kg/day, po administered for 1 week measured post last dose; assay type: functional, organism-based
Rattus norvegicus [9] = assay: In-vivo inhibition of MAO in rat assessed as norepinephrine level in brain at 20 mg/kg/day, po administered for 1 week measured post last dose by HPLC method (reference value: 1.438 +/- 0.054 ng/mg); assay type: functional
[10] = target: T1, Amine oxidase [flavin-containing] A (Rattus norvegicus, UniProt P21396); assay: Inhibition of rat MAOA using 5-hydroxytryptamine as substrate pretreated for 1200 secs followed by substrate addition and measured after 3600 secs
T1 sequence (P21396 whole entry): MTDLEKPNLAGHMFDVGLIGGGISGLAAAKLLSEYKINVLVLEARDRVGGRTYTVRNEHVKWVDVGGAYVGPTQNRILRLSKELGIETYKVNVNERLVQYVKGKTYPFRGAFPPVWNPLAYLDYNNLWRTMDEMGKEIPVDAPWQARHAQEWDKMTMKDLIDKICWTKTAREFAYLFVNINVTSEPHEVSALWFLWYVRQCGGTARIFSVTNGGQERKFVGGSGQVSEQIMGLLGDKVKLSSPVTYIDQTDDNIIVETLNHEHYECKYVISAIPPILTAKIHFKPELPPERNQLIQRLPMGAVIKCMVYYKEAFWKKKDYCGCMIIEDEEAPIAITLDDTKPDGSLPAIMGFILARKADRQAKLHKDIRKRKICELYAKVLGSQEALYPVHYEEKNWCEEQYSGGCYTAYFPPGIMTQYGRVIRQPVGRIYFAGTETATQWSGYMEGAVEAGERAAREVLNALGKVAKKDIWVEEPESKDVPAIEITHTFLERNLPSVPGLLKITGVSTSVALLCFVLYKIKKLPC

[11] = target: T2, Amine oxidase [flavin-containing] B (Rattus norvegicus, UniProt P19643); assay: Inhibition of rat MAOB using benzylamine as substrate pretreated for 1200 secs followed by substrate addition and measured after 3600 secs
T2 sequence (P19643 whole entry): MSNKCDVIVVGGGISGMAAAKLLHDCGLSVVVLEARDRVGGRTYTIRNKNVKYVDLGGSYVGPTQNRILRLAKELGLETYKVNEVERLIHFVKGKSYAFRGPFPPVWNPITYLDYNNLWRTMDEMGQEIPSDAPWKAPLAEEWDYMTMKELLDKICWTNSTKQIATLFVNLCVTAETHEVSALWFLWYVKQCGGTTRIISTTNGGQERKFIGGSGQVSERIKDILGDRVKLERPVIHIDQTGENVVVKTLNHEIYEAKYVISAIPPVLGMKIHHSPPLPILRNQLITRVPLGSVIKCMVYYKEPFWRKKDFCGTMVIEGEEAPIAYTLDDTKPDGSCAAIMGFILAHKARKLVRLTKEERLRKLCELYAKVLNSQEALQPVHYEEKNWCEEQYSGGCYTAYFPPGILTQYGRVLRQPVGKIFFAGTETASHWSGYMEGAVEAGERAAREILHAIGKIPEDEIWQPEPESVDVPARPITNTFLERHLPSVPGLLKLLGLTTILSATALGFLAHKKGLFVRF
In short: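 Enzyme: liver mitochondrial MAO prepared by sucrose differential centrifugation and held in 100 mmol/L K-phosphate pH 7.9. Inhibitor pre-incubated with enzyme 1200 s at 37 °C, 5% CO2. Benzylamine was added (final 2 mmol/L; MAO final 0.15 mg/mL) and reacted 3600 s. Stopped with 10% perchloric acid. Benzaldehyde extracted into cyclohexane and read at A240. DMSO blank.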

Rattus norvegicus [12] = assay: In-vivo inhibition of MAOA in rat brain at 20 mg/kg/day, po administered for 1 week measured post last dose; assay type: functional, organism-based
Rattus norvegicus [13] = assay: In-vivo inhibition of MAOA in rat plasma at 20 mg/kg/day, po administered for 1 week measured post last dose; assay type: functional, organism-based

SMILES | Activity (Rattus norvegicus [1]) [ng/mL] | LD50 [2] [mg/kg] | Activity (Rattus norvegicus [3]) [ng/mg] | Activity (Rattus norvegicus [4]) [ng/mg] | inhibition (Rattus norvegicus [5]) | Activity (Rattus norvegicus [6]) [ng/mL] | Activity (Rattus norvegicus [7]) [ng/mL] | inhibition (Rattus norvegicus [8]) | Activity (Rattus norvegicus [9]) [ng/mg] | IC50 [10] [µM] | IC50 [11] [µM] | inhibition (Rattus norvegicus [12]) | inhibition (Rattus norvegicus [13])
O=C(NCO)c1ccc(Cl)cn1 | 569.2 | 3000 | 0.667 | 0.469 | Active | 201.3 | 100.6 | Active | 4.12 |  |  |  | 
O=C(NCCO)c1ccc(Cl)cn1 | 628.3 | 3060 | 0.768 | 0.515 | Active | 211.6 | 116.4 | Active | 4.99 |  |  |  | 
O=C(NCCBr)c1ccc(Cl)cc1 |  |  |  |  |  |  |  |  |  | 26.8 | 895 |  | 
O=C(NCCBr)c1ccc(Cl)cn1 |  |  |  |  |  |  |  |  |  | 790 | 24.8 |  | 
O=C(NCCO)c1ccc(Cl)cc1 | 452.7 | 3090 | 1.51 | 0.753 |  | 379.4 | 214.8 |  | 3.73 |  |  | Active | Active
O=C(NCCN1CCOCC1)c1ccc(Cl)cc1 [MOCLOBEMIDE] |  |  |  |  |  |  |  |  |  |  | 783 |  | 
O=C(NCO)c1ccc(Cl)cc1 | 436.9 | 3000 | 0.832 | 0.545 |  | 231.1 | 123.2 |  | 2.64 | 7.49 | 1440 | Active | Active
NCCNC(=O)c1ccc(Cl)cc1 | 440.4 | 2810 | 1.21 | 0.613 |  | 307.5 | 150.4 |  | 3.13 |  |  | Active | Active
NCCCNC(=O)c1ccc(Cl)cc1 |  |  |  |  |  |  |  |  |  | 24.5 | 1610 |  | 
NCCNC(=O)c1ccc(Cl)cn1 [LAZABEMIDE] |  | 1000 to 2000 |  |  |  |  |  |  |  |  |  |  | 
